ChEMBL document CHEMBL1123516, “Substituted 1,3,4-thiadiazoles with anticonvulsant activity. 1. Hydrazines” (J Med Chem, 1986)

What was measured:
Mus musculus [1] = assay: Anticonvulsant activity tested by maximal electroshock test (MES) in mouse after 1 hr of administration; assay type: functional
Summary of the method: (§1)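 Male BKW mice (LACA origin), 18-22 g, dosed ip or po with compound dissolved or suspended in 2% Tween 80 in distilled water. Readout was block of hind limb tonic seizure. ED50 was derived by probit analysis using the computerized Bliss method.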

Mus musculus [2] = assay: Anticonvulsant activity tested by maximal metrazole seizure (MMS) test in mouse after 1 hr of administration; assay type: functional
Summary of the method: (§2)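 Male BKW mice, 18-22 g, dosed orally with compound in 2% Tween 80/water. Metrazol 120 mg/kg ip was given 1 h after dosing. ED50 for block of hind limb tonic seizure was derived by Bliss probit analysis.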

[3] = Neurotoxicity by performing a rotarod test in mouse after 1 hr of administration; assay type: toxicity, organism-based; conditions: in vivo
Summary of the method: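 Male BKW mice, 18-22 g, were pre-trained on a rotorod turning at 16 rpm (3 cm drum). They were dosed ip or po in 2% Tween 80/water and tested at timed intervals. TD50, the dose at which 50% fell off the rod, was derived by probit analysis.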

Rattus norvegicus [4] = assay: Maximum percent fall in mean arterial blood pressure was evaluated by injecting 100 mg/kg perorally in DOCA hypertensive rats; assay type: functional; conditions: route oral
Mus musculus [5] = assay: Inhibition of hind limb tonus was tested at time of peak effect by maximal electroshock test (MES) in mouse on intraperitoneal administration of compound; assay type: functional; conditions: Hindlimb, ip; summary of the method: as §1
Mus musculus [6] = assay: Inhibition of hind limb tonus was tested at time of peak effect by maximal metrazole seizure (MMS) test administered intraperitoneally in mouse; assay type: organism-based; conditions: Hindlimb, ip
Summary of the method: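 Male BKW mice (18-22 g) received compound intraperitoneally in 2% aqueous Tween 80 and were challenged with metrazol 120 mg/kg ip at the time of peak effect. ED50 for block of hind limb tonic seizure in 50% of mice was obtained by probit analysis.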

Mus musculus [7] = assay: Inhibition of hind limb tonus was tested by maximal metrazole seizure (MMS) test in mouse after 1 hr of peroral administration; assay type: functional; conditions: Hindlimb, po; summary of the method: as §2
Rattus norvegicus [8] = assay: Inhibition of hind limb tonus was tested by maximal electroshock test (MES) in rat after 1 hr of peroral administration; assay type: functional; conditions: Hindlimb, po
Rattus norvegicus [9] = assay: Inhibition of hind limb tonus was tested by maximal electroshock test (MES) in rat after 4 hr of peroral administration; assay type: functional; conditions: Hindlimb, po
Rattus norvegicus [10] = assay: Inhibition of hind limb tonus was tested by maximal metrazole seizure test after 1 hr of peroral administration of compound; assay type: functional; conditions: Hindlimb, po
Rattus norvegicus [11] = assay: Inhibition of hind limb tonus was tested by maximal metrazole seizure test after 4 hr of peroral administration; assay type: functional; conditions: Hindlimb, po
Rattus norvegicus [12] = assay: Inhibition of hind limb tonus was tested at time of peak effect by maximal electroshock test (MES) in rat on intraperitoneal administration of compound; assay type: functional; conditions: Hindlimb, ip
Summary of the method: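 Rats received compound intraperitoneally and were tested at the time of peak effect. ED50 was the dose blocking hind limb tonic seizure in 50% of animals, derived by probit analysis using the Bliss computerized method (Finney).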

[13] = Effect of compound on mouse motor performance was tested by performing a rotarod test after 1 hr of peroral administration; assay type: ADME, organism-based; conditions: in vivo, po
Summary of the method: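 Male BKW mice (LACA origin, 18-22 g) were pre-trained on a rotorod at 16 rpm with a 3 cm drum. Compound was given orally in 2% Tween 80 in water, and mice were tested 1 h later. TD50 was the dose at which 50% fell off, derived by probit analysis.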

[14] = Effect of compound on mouse motor performance was tested by rotarod test administered intraperitoneally; assay type: ADME, organism-based; conditions: in vivo, ip
Summary of the method: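 Male BKW mice (18-22 g) were pre-trained on a 16 rpm rotorod with a 3 cm drum. Drug was injected intraperitoneally as a solution or suspension in 2% aqueous Tween 80, and mice were tested at the time of peak effect. TD50 was the dose making 50% of trained animals fall off, calculated by probit analysis.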

[15] = Protective index (rat) was from the ratio of plasma concentration at which side effects occur by plasma concentration at which anticonvulsant activity occur.; assay type: functional
Summary of the method: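 Rat plasma drug concentration at rotorod impairment was divided by the plasma concentration at MES anticonvulsant activity. Both were measured by HPLC-UV in plasma from dosed rats.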

Mus musculus [16] = assay: Inhibition of hind limb tonus was tested by maximal electroshock test (MES) in mouse after 1 hr of peroral administration of compound; assay type: functional; conditions: Hindlimb, po; summary of the method: as §1

Row | Structure (SMILES) | ED50 (Mus musculus [1]) | ED50 (Mus musculus [2]) | TD50 at 1 h [3] | also measured
1 | Cc1ccccc1-c1nnc(N(C)N)s1.Cl | 75 mg/kg | 41 mg/kg | 108 mg/kg | Decrease in blood pressure (Rattus norvegicus [4]): 29%
2 | CCCCCCOc1ccccc1-c1nnc(N(C)N)s1.Cl | 26 mg/kg | 27 mg/kg | ~160 mg/kg | –
3 | CNNc1nnc(-c2ccccc2C)s1 | > 100 mg/kg | > 100 mg/kg | – | –
4 | Cc1ccccc1-c1nnc(N(N)C(C)C)s1.Cl | 54 mg/kg | 49 mg/kg | – | –
5 | CCC1(c2ccccc2)C(=O)NC(=O)NC1=O [PHENOBARBITAL] | – | – | – | ED50 (Mus musculus [5]): 18 mg/kg; ED50 (Mus musculus [6]): 6 mg/kg; ED50 (Mus musculus [7]): 4 mg/kg; ED50 (Rattus norvegicus [8]): 9 mg/kg; ED50 (Rattus norvegicus [9]): 3 mg/kg; ED50 (Rattus norvegicus [10]): 4 mg/kg; ED50 (Rattus norvegicus [11]): 5 mg/kg; ED50 (Rattus norvegicus [12]): 3 mg/kg; TD50 at 1 h [13]: 68 mg/kg; TD50 [14]: 86 mg/kg; PI [15]: 2.42; ED50 (Mus musculus [16]): 12 mg/kg
6 | Cc1ccccc1-c1nnc(NN(C)C(C)C)s1 | 140 mg/kg | > 100 mg/kg | – | –
7 | CNN(C)c1nnc(-c2ccccc2C)s1 | 10 mg/kg | 23 mg/kg | 72 mg/kg | –
8 | CN(N)c1nnc(-c2cccc(Oc3ccccc3)c2)s1 | 100 mg/kg | 111 mg/kg | – | –
9 | Cc1ccccc1-c1nnc(NNC(c2ccccc2)c2ccccc2)s1 | > 200 mg/kg | > 100 mg/kg | – | –
10 | CC(C)N(N)c1nnc(-c2ccccc2Cl)s1 | 54 mg/kg | > 100 mg/kg | > 800 mg/kg | –
11 | CNN(C)c1nnc(-c2ccccc2-c2ccccc2)s1.Cl | ~100 mg/kg | > 100 mg/kg | – | –
12 | Cl.c1ccc(NNc2nnc(-c3ccccc3-c3ccccc3)s2)cc1 | > 100 mg/kg | > 100 mg/kg | – | –
13 | CC(C)N(c1nnc(-c2ccccc2Cl)s1)N(C)C.Cl | 116 mg/kg | > 200 mg/kg | – | –
14 | CN(N)c1nnc(-c2ccc(-c3ccccc3)cc2)s1 | > 200 mg/kg | – | – | –
15 | Cc1ccccc1-c1nnc(N(N)c2ccccc2)s1 | > 100 mg/kg | > 100 mg/kg | > 400 mg/kg | –
16 | NN(c1ccccc1)c1nnc(-c2ccccc2Cl)s1 | > 100 mg/kg | > 100 mg/kg | – | –

Row | Structure (SMILES) | ED50 (Mus musculus [1]) | ED50 (Mus musculus [2]) | TD50 at 1 h [3] | also measured
17 | Clc1ccccc1-c1nnc(NNc2ccccc2)s1 | > 100 mg/kg | > 200 mg/kg | – | –
18 | CNN(c1nnc(-c2ccccc2Cl)s1)C(C)C | > 100 mg/kg | > 100 mg/kg | – | –
19 | CN(Nc1ccccc1)c1nnc(-c2ccccc2Cl)s1 | > 100 mg/kg | > 100 mg/kg | – | –
20 | Cc1ccccc1-c1nnc(N(C)NC(C)C)s1.Cl | 35 mg/kg | 38 mg/kg | – | –
21 | Cc1ccccc1-c1nnc(NN)s1.Cl | > 100 mg/kg | 30 mg/kg | 55 mg/kg | Decrease in blood pressure (Rattus norvegicus [4]): 63%
22 | CC(C)NN(C)c1nnc(-c2ccccc2Cl)s1.Cl | 16 mg/kg | 30 mg/kg | 71 mg/kg | –
23 | Cc1ccccc1-c1nnc(NNc2ccccc2)s1 | > 100 mg/kg | > 100 mg/kg | – | –
24 | Cc1ccccc1-c1nnc(NNC2CCCC2)s1.Cl | > 100 mg/kg | > 100 mg/kg | – | –
25 | Cc1ccccc1-c1nnc(N(Cc2ccccc2)N(C)C)s1.Cl | > 200 mg/kg | > 100 mg/kg | – | –
26 | Clc1ccccc1-c1nnc(NNC2CCCC2)s1 | > 100 mg/kg | > 100 mg/kg | – | –
27 | CCCCCCOc1ccccc1-c1nnc(NNC2CCCC2)s1.Cl | > 100 mg/kg | > 100 mg/kg | – | –
28 | Cc1ccccc1-c1nnc(NNC(C)C)s1 | 83 mg/kg | 54 mg/kg | 449 mg/kg | –
29 | CN(NC1CCCC1)c1nnc(-c2ccccc2Cl)s1.Cl | 106 mg/kg | > 100 mg/kg | – | –
30 | Cl.NNc1nnc(-c2ccccc2Cl)s1 | 70 mg/kg | 25 mg/kg | > 568 mg/kg | Decrease in blood pressure (Rattus norvegicus [4]): 21%
31 | CNN(Cc1ccccc1)c1nnc(-c2ccccc2C)s1.Cl | 109 mg/kg | 93 mg/kg | 341 mg/kg | –
32 | Cl.NN(c1nnc(-c2ccccc2Cl)s1)C1CCCCC1 | > 100 mg/kg | > 100 mg/kg | – | –
